Measured values as given in ChEMBL document CHEMBL1687936, “Radiosynthesis and biological evaluation of L- and D-S-(3-[18F]fluoropropyl)homocysteine for tumor imaging using positron emission tomography” (J Med Chem, 2011).

Tests used:
[1] = system: A-375; experiment: Drug uptake in human A375 cells in presence of amino acid transport system A inhibitor MeAIB; type: ADME, cell-based
In short: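 Cells were prepared as for the uptake assay and preincubated at 37 °C with inhibitor at 12.5 mmol/L in PBS; controls received PBS. 0.37 MBq [18F]tracer was added and incubated 30 min at 37 °C. Cells were washed cold, lysed and γ-counted. Uptake is given as % of the control group, n = 3.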

[2] = system: Pancreas; experiment: Drug level in pancreas extract of BALB/c nude mouse xenografted with human A375 cells assessed as radioactivity in protein fraction after 0.25 to 2 hrs; type: ADME, tissue-based, A-375; conditions: in vivo
In short: (§1)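 Female Balb/c nude mice bore subcutaneous A375 flank tumors and received 18-20 MBq tracer iv. Plasma or tissue was sonicated in 10% TCA with unlabeled FPHCys and KF, then centrifuged at 6000g; the pellet was re-extracted twice. Protein-bound fraction is pellet versus supernatant radioactivity, sampled at 0.25, 1 and 2 h.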

[3] = system: Brain; experiment: Biodistribution in brain of BALB/c nude mouse xenografted with human A375 cells at 0.8 to 1 MBq, iv after 120 mins by gamma-counter; type: ADME, organism-based, A-375; conditions: in vivo, 2 h
In short: (§2)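 Female Balb/c nude mice with s.c. A375 flank tumors, studied 26 days after tumor induction. Tracer 0.8-1 MBq in 100 μL saline given i.v. Groups of n = 5 killed at 15, 30, 60 and 120 min. Organs weighed and counted in a γ-counter against dilutions of the injected dose. Values are % ID/g wet tissue, mean ± SD.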

[4] = system: Lung; experiment: Biodistribution in lungs of BALB/c nude mouse xenografted with human A375 cells at 0.8 to 1 MBq, iv after 30 mins by gamma-counter; type: ADME, organism-based, A-375; conditions: in vivo, 0.5 h; in short: as §2
[5] = system: Brain; experiment: Drug level in brain cortex extract of BALB/c nude mouse xenografted with human A375 cells assessed as radioactivity in protein fraction after 0.25 to 2 hrs; type: ADME, tissue-based, A-375; conditions: in vivo; in short: as §1
[6] = system: Brain; experiment: Metabolic stability in brain of BALB/c nude mouse xenografted with human A375 cells assessed as radioactivity after 1 hrs by HPLC analysis; type: ADME, tissue-based, A-375; conditions: in vivo
In short: (§3)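 A375-tumored Balb/c nude mice received 18-20 MBq tracer iv. Plasma and urine were spiked with unlabeled FPHCys and KF and injected directly; tissues were sonicated in saline with carrier and centrifuged at 6000g. Radio-HPLC on C18 with methanol/phosphate buffer pH 6 gave intact fraction as authentic peak over total activity, at 0.25, 1 and 2 h.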

[7] = system: Heart; experiment: Biodistribution in heart of BALB/c nude mouse xenografted with human A375 cells at 0.8 to 1 MBq, iv after 30 mins by gamma-counter; type: ADME, organism-based, A-375; conditions: in vivo, 0.5 h; in short: as §2
[8] = system: Spleen; experiment: Biodistribution in spleen of BALB/c nude mouse xenografted with human A375 cells at 0.8 to 1 MBq, iv after 15 mins by gamma-counter; type: ADME, organism-based, A-375; conditions: in vivo, 0.25 h; in short: as §2
[9] = system: Brain; experiment: Biodistribution in brain of BALB/c nude mouse xenografted with human A375 cells at 0.8 to 1 MBq, iv after 60 mins by gamma-counter; type: ADME, organism-based, A-375; conditions: in vivo, 1 h; in short: as §2
[10] = system: Kidney; experiment: Biodistribution in kidney of BALB/c nude mouse xenografted with human A375 cells at 0.8 to 1 MBq, iv after 15 mins by gamma-counter; type: ADME, organism-based, A-375; conditions: in vivo, 0.25 h; in short: as §2
[11] = system: Blood; experiment: Biodistribution in blood of BALB/c nude mouse xenografted with human A375 cells at 0.8 to 1 MBq, iv after 60 mins by gamma-counter; type: ADME, organism-based, A-375; conditions: in vivo, 1 h; in short: as §2
[12] = system: Spleen; experiment: Biodistribution in spleen of BALB/c nude mouse xenografted with human A375 cells at 0.8 to 1 MBq, iv after 120 mins by gamma-counter; type: ADME, organism-based, A-375; conditions: in vivo, 2 h; in short: as §2
[13] = system: Pancreas; experiment: Biodistribution in pancreas of BALB/c nude mouse xenografted with human A375 cells at 0.8 to 1 MBq, iv after 15 mins by gamma-counter; type: ADME, organism-based, A-375; conditions: in vivo, 0.25 h; in short: as §2
[14] = system: Pancreas; experiment: Biodistribution in pancreas of BALB/c nude mouse xenografted with human A375 cells at 0.8 to 1 MBq, iv after 60 mins by gamma-counter; type: ADME, organism-based, A-375; conditions: in vivo, 1 h; in short: as §2
[15] = system: Blood; experiment: Biodistribution in blood of BALB/c nude mouse xenografted with human A375 cells at 0.8 to 1 MBq, iv after 15 mins by gamma-counter; type: ADME, organism-based, A-375; conditions: in vivo, 0.25 h; in short: as §2
[16] = system: Brain; experiment: Biodistribution in brain of BALB/c nude mouse xenografted with human A375 cells at 0.8 to 1 MBq, iv after 30 mins by gamma-counter; type: ADME, organism-based, A-375; conditions: in vivo, 0.5 h; in short: as §2
[17] = system: Heart; experiment: Biodistribution in heart of BALB/c nude mouse xenografted with human A375 cells at 0.8 to 1 MBq, iv after 15 mins by gamma-counter; type: ADME, organism-based, A-375; conditions: in vivo, 0.25 h; in short: as §2
[18] = system: Plasma; experiment: Drug level in plasma of BALB/c nude mouse xenografted with human A375 cells assessed as radioactivity in protein fractions after 0.25 to 2 hrs; type: ADME, cell-free, A-375; conditions: in vivo; in short: as §1
[19] = system: Heart; experiment: Biodistribution in heart of BALB/c nude mouse xenografted with human A375 cells at 0.8 to 1 MBq, iv after 60 mins by gamma-counter; type: ADME, organism-based, A-375; conditions: in vivo, 1 h; in short: as §2
[20] = Metabolic stability in human A375 cells xenografted in BALB/c nude mouse assessed as radioactivity after 0.25 to 2 hrs by HPLC analysis; type: ADME, cell-based, A-375; conditions: in vivo; in short: as §3
[21] = system: Lung; experiment: Biodistribution in lungs of BALB/c nude mouse xenografted with human A375 cells at 0.8 to 1 MBq, iv after 15 mins by gamma-counter; type: ADME, organism-based, A-375; conditions: in vivo, 0.25 h; in short: as §2
[22] = Drug level in tumor extract of BALB/c nude mouse xenografted with human A375 cells assessed as radioactivity in protein fraction after 0.25 to 2 hrs; type: ADME, Neoplasm, A-375; conditions: in vivo; in short: as §1
[23] = system: Muscle tissue; experiment: Biodistribution in muscle of BALB/c nude mouse xenografted with human A375 cells at 0.8 to 1 MBq, iv after 60 mins by gamma-counter; type: ADME, organism-based, A-375; conditions: in vivo, 1 h; in short: as §2
[24] = system: Brain; experiment: Biodistribution in brain of BALB/c nude mouse xenografted with human A375 cells at 0.8 to 1 MBq, iv after 15 mins by gamma-counter; type: ADME, organism-based, A-375; conditions: in vivo, 0.25 h; in short: as §2
[25] = system: Urinary bladder; experiment: Biodistribution in bladder of BALB/c nude mouse xenografted with human A375 cells after 60 mins by PET/CT imaging; type: ADME, organism-based, A-375; conditions: in vivo, 1 h
In short: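 Female Balb/c nude mice with A375 tumors (1×10^6 cells in Ca/Mg-free PBS injected s.c. in left flank at 6 weeks old). Mice under isoflurane in oxygen. 10 min CT scan, then 18-20 MBq tracer in 100 μL saline given i.v. with a 2 h PET acquisition. Coronal images at 60 min postinjection; n = 3.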

[26] = system: Pancreas; experiment: Metabolic stability in pancreas of BALB/c nude mouse xenografted with human A375 cells assessed as radioactivity after 0.25 to 1 hrs by HPLC analysis; type: ADME, tissue-based, A-375; conditions: in vivo; in short: as §3
[27] = system: Heart; experiment: Biodistribution in heart of BALB/c nude mouse xenografted with human A375 cells at 0.8 to 1 MBq, iv after 120 mins by gamma-counter; type: ADME, organism-based, A-375; conditions: in vivo, 2 h; in short: as §2
[28] = system: Kidney; experiment: Biodistribution in kidney of BALB/c nude mouse xenografted with human A375 cells at 0.8 to 1 MBq, iv after 30 mins by gamma-counter; type: ADME, organism-based, A-375; conditions: in vivo, 0.5 h; in short: as §2
[29] = system: Muscle tissue; experiment: Biodistribution in muscle of BALB/c nude mouse xenografted with human A375 cells at 0.8 to 1 MBq, iv after 120 mins by gamma-counter; type: ADME, organism-based, A-375; conditions: in vivo, 2 h; in short: as §2
[30] = system: Lung; experiment: Biodistribution in lungs of BALB/c nude mouse xenografted with human A375 cells at 0.8 to 1 MBq, iv after 120 mins by gamma-counter; type: ADME, organism-based, A-375; conditions: in vivo, 2 h; in short: as §2
[31] = Biodistribution in tumor of BALB/c nude mouse xenografted with human A375 cells at 0.8 to 1 MBq, iv after 30 mins by gamma-counter; type: ADME, organism-based, Neoplasm, A-375; conditions: in vivo, 0.5 h; in short: as §2

Structure (SMILES)	Drug uptake [1]	Drug uptake [2]	Drug uptake [3]	Drug uptake [4]	Drug uptake [5]	Stability [6]	Drug uptake [7]	Drug uptake [8]	Drug uptake [9]	Drug uptake [10]	Drug uptake [11]	Drug uptake [12]	Drug uptake [13]	Drug uptake [14]	Drug uptake [15]	Drug uptake [16]	Drug uptake [17]	Drug uptake [18]	Drug uptake [19]	Stability [20]	further results
Cl.N[C@@H](CCSCCC[18F])C(=O)O	Active	1%	2.57 % ID/g	5.07 % ID/g	1%	90%	4.2 % ID/g	5.05 % ID/g	1.3 % ID/g	15.4 % ID/g	2.32 % ID/g	1.39 % ID/g	14.3 % ID/g	6.97 % ID/g	5.17 % ID/g	2.57 % ID/g	5.08 % ID/g	1%	2.32 % ID/g	82%	Drug uptake [21]: 5.21 % ID/g; Drug uptake [22]: 1%; Drug uptake [23]: 2.52 % ID/g; Drug uptake [24]: 3.13 % ID/g; Drug uptake [25]: Active; Stability [26]: 85%; Drug uptake [27]: 1.37 % ID/g; Drug uptake [28]: 12.6 % ID/g; Drug uptake [29]: 1.52 % ID/g; Drug uptake [30]: 1.63 % ID/g; Drug uptake [31]: 8.28 % ID/g
Cl.N[C@H](CCSCCC[18F])C(=O)O	Active	1%	0.25 % ID/g	2.84 % ID/g	1%	90%	3.05 % ID/g	4.24 % ID/g	0.75 % ID/g	12.2 % ID/g	0.89 % ID/g	0.31 % ID/g	37.1 % ID/g	4.79 % ID/g	3.51 % ID/g	1.56 % ID/g	3.92 % ID/g	1%	1.16 % ID/g	82%	Drug uptake [21]: 4.11 % ID/g; Drug uptake [22]: 1%; Drug uptake [23]: 1.44 % ID/g; Drug uptake [24]: 1.53 % ID/g; Drug uptake [25]: Active; Stability [26]: 85%; Drug uptake [27]: 0.4 % ID/g; Drug uptake [28]: 6.49 % ID/g; Drug uptake [29]: 0.63 % ID/g; Drug uptake [30]: 0.85 % ID/g; Drug uptake [31]: 5.87 % ID/g
